Test results published in ChEMBL document CHEMBL4673252, “Discovery and Early Clinical Development of Isobutyl 1-[8-Methoxy-5-(1-oxo-3H-isobenzofuran-5-yl)-[1,2,4]triazolo[1,5-a]pyridin-2-yl]cyclopropanecarboxylate (LEO 39652), a Novel "Dual-Soft" PDE4 Inhibitor for Topical Treatment of Atopic Dermatitis” (J Med Chem, 2020).

Assay: Clearance in human liver microsomes at 0.5 uM incubated for 40 mins in presence of NADPH by LC-MS/MS analysis
Assay type: ADME, Microsome
Conditions: read-out: CLH
Summary of the method: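 Human liver microsomes (0.5 mg/mL) with 1 mM NADPH and 0.5 μM test compound, incubated for 40 min. Samples were taken before NADPH and at 5, 10, 20, 40 min, quenched with cold acetonitrile containing internal standard, and analysed by LC-MS/MS. Control incubations in buffer and without NADPH. Apparent clearance was calculated from depletion.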

Structure (SMILES) | CLint scaled at 0.5 µM
COc1ccc(-c2ccc3c(c2)COC3=O)n2nc(C3CC3)nc12 | 64 mL/min/kg
COc1ccc(-c2cccc(C#N)c2)n2nc(C3(COC(=O)C(C)C)CC3)nc12 | > 200 mL/min/kg
COc1ccc(-c2ccc3c(c2)COC3=O)n2nc(C3(C(=O)OC4CCC4)CC3)nc12 | > 200 mL/min/kg

Next, values leading:

CLint scaled at 0.5 µM | Structure (SMILES)
140 mL/min/kg | CCOC(=O)C1(c2nc3c(OC)ccc(-c4ccc5c(c4)COC5=O)n3n2)CC1
> 200 mL/min/kg | CCCCOC(=O)C1(c2nc3c(OC)ccc(-c4ccc5c(c4)COC5=O)n3n2)CC1
< 16 mL/min/kg | COc1ccc(-c2ccc3c(c2)COC3=O)n2nc(C3(C(=O)O)CC3)nc12
> 200 mL/min/kg | COc1ccc(-c2ccc3c(c2)COC3=O)n2nc(C3(C(=O)OC(C)(C)C)CC3)nc12

Assay: Half life in human whole blood at 0.1 uM by LC-MS/MS analysis
Assay type: ADME, tissue-based
Conditions: not given

Structure (SMILES) | half-life at 0.1 µM
COc1ccc(-c2ccc3c(c2)COC3=O)n2nc(C3CC3)nc12 | 0.2 h
COc1ccc(-c2cccc(C#N)c2)n2nc(C3(COC(=O)C(C)C)CC3)nc12 | 0.467 h
COc1ccc(-c2ccc3c(c2)COC3=O)n2nc(C3(C(=O)OC4CCC4)CC3)nc12 | < 0.167 h

More lines, now with the values ahead:

half-life at 0.1 µM | Structure (SMILES)
0.183 h | CCOC(=O)C1(c2nc3c(OC)ccc(-c4ccc5c(c4)COC5=O)n3n2)CC1
0.333 h | CCCCOC(=O)C1(c2nc3c(OC)ccc(-c4ccc5c(c4)COC5=O)n3n2)CC1
> 1 h | COc1ccc(-c2ccc3c(c2)COC3=O)n2nc(C3(C(=O)O)CC3)nc12
0.183 h | COc1ccc(-c2ccc3c(c2)COC3=O)n2nc(C3(C(=O)OC(C)(C)C)CC3)nc12

Assay: Half life in human keratinocytes at 1 uM by LC-MS/MS analysis
Assay type: ADME, cell-based, Keratinocyte
Conditions: not given
Summary of the method: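 Plated human epidermal keratinocytes (1 × 10⁴ cells/well) with 1 μM compound in duplicate for up to 24 h; sampled at 0, 1, 2, 4, 24 h, acetonitrile precipitation, LC-MS/MS. Controls in growth medium. Half-life reported.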

Structure (SMILES) | half-life at 1 µM
COc1ccc(-c2ccc3c(c2)COC3=O)n2nc(C3CC3)nc12 | > 12 h
COc1ccc(-c2cccc(C#N)c2)n2nc(C3(COC(=O)C(C)C)CC3)nc12 | 1.2 h
COc1ccc(-c2ccc3c(c2)COC3=O)n2nc(C3(C(=O)OC4CCC4)CC3)nc12 | > 9 h

Now from value to molecule:

half-life at 1 µM | Structure (SMILES)
> 12 h | CCOC(=O)C1(c2nc3c(OC)ccc(-c4ccc5c(c4)COC5=O)n3n2)CC1
10 h | CCCCOC(=O)C1(c2nc3c(OC)ccc(-c4ccc5c(c4)COC5=O)n3n2)CC1
> 12 h | COc1ccc(-c2ccc3c(c2)COC3=O)n2nc(C3(C(=O)O)CC3)nc12
> 12 h | COc1ccc(-c2ccc3c(c2)COC3=O)n2nc(C3(C(=O)OC(C)(C)C)CC3)nc12

Assay: Half life in mini pig whole blood at 0.1 uM by LC-MS/MS analysis
Assay type: ADME, tissue-based, Sus scrofa domesticus
Conditions: not given

half-life at 0.1 µM | Structure (SMILES)
> 1 h | COc1ccc(-c2ccc3c(c2)COC3=O)n2nc(C3(C(=O)O)CC3)nc12

Assay: Half life in rat whole blood at 0.1 uM by LC-MS/MS analysis
Assay type: ADME, tissue-based
Conditions: not given

half-life at 0.1 µM | Structure (SMILES)
> 1 h | COc1ccc(-c2ccc3c(c2)COC3=O)n2nc(C3(C(=O)O)CC3)nc12

Assay: Clearance in human hepatocytes at 10 uM by UPLC/TOF-MS analysis
Assay type: ADME, cell-based, Hepatocyte
Conditions: not given

CLhep predicted at 10 µM | Structure (SMILES)
7.1 mL/min/kg | COc1ccc(-c2ccc(C(=O)O)c(CO)c2)n2nc(C3(C(=O)OCC(C)(C)O)CC3)nc12
5.2 mL/min/kg | COc1ccc(-c2ccc3c(c2)COC3=O)n2nc(C3(C(=O)O)CC3)nc12

Assay: Clearance in mini pig hepatocytes at 10 uM by UPLC/TOF-MS analysis
Assay type: ADME, cell-based, Sus scrofa domesticus, Hepatocyte
Conditions: read-out: CLH

CLint scaled at 10 µM | Structure (SMILES)
13 mL/min/kg | COc1ccc(-c2ccc(C(=O)O)c(CO)c2)n2nc(C3(C(=O)OCC(C)(C)O)CC3)nc12
< 11 mL/min/kg | COc1ccc(-c2ccc3c(c2)COC3=O)n2nc(C3(C(=O)O)CC3)nc12

Assay: Drug exposure in human assessed as ratio of drug level to total AUC at 0.25% of Isobutyl 1-[8-Methoxy-5-(1-oxo-3H-isobenzofuran-5-yl)-[1,2,4]-triazolo[1,5-a]pyridin-2-yl]cyclopropanecarboxylate dosed via topical administration in lipid cream
Assay type: ADME, organism-based
Conditions: in vivo, topical_or_ocular

Drug uptake | Structure (SMILES)
1% | COc1ccc(-c2ccc(C(=O)O)c(CO)c2)n2nc(C3(C(=O)OCC(C)(C)O)CC3)nc12
15% | COc1ccc(-c2ccc3c(c2)COC3=O)n2nc(C3(C(=O)O)CC3)nc12

Assay: Drug exposure in Isobutyl 1-[8-Methoxy-5-(1-oxo-3H-isobenzofuran-5-yl)-[1,2,4]-triazolo[1,5-a]pyridin-2-yl]cyclopropanecarboxylate dosed cynomolgus monkey assessed as ratio of drug level to total AUC
Assay type: ADME, organism-based, Macaca fascicularis
Conditions: in vivo
Summary of the method: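 Blood was drawn at 0.25–24 h after infusion start and 6, 12, 24 h after infusion end into EDTA-K3, then plasma stabilized with ascorbic acid. LC-MS/MS quantification of parent and metabolites; noncompartmental PK.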

Drug uptake | Structure (SMILES)
1% | COc1ccc(-c2ccc(C(=O)O)c(CO)c2)n2nc(C3(C(=O)OCC(C)(C)O)CC3)nc12
45% | COc1ccc(-c2ccc3c(c2)COC3=O)n2nc(C3(C(=O)O)CC3)nc12

Assay: Drug exposure in of Isobutyl 1-[8-Methoxy-5-(1-oxo-3H-isobenzofuran-5-yl)-[1,2,4]-triazolo[1,5-a]pyridin-2-yl]cyclopropanecarboxylate dosed Gottingen mini pig assessed as ratio of drug level to total AUC at 0.5 to 2 mg/kg, iv measured up to 24 hrs by LC-MS/MS analysis
Assay type: ADME, organism-based, Sus scrofa domesticus
Conditions: in vivo, BLD = below limit of detection, dose 0.5-2 mg/kg

Drug uptake | Structure (SMILES)
Bld | COc1ccc(-c2ccc(C(=O)O)c(CO)c2)n2nc(C3(C(=O)OCC(C)(C)O)CC3)nc12

Same assay, conditions: in vivo, dose 0.5-2 mg/kg

Drug uptake | Structure (SMILES)
55% | COc1ccc(-c2ccc3c(c2)COC3=O)n2nc(C3(C(=O)O)CC3)nc12

Assay: Drug exposure in of Isobutyl 1-[8-Methoxy-5-(1-oxo-3H-isobenzofuran-5-yl)-[1,2,4]-triazolo[1,5-a]pyridin-2-yl]cyclopropanecarboxylate dosed Sprague-Dawley rat assessed as ratio of drug level to total AUC at 0.075 mg/kg, iv measured up to 30 mins by LC-MS/MS analysis
Assay type: ADME, organism-based
Conditions: in vivo, 0.5 h
Summary of the method: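 Male Sprague Dawley rats (n = 3) received a single iv injection of 0.075 mg/kg (50 μg/mL, 1.5 mL/kg) in 20% cyclodextrin. Blood was taken from the tongue vein at 1, 3, 6, 9, 12, 15 and 30 min into lithium-heparin, diluted 1:1 with heparin water, and analysed by LC-MS/MS for parent and metabolites.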

Drug uptake | Structure (SMILES)
55% | COc1ccc(-c2ccc3c(c2)COC3=O)n2nc(C3(C(=O)O)CC3)nc12

Assay: Drug exposure in skin of Gottingen mini pig at 0.25% dosed topically as monoglyceride cream measured after 24 hrs by LC-MS/MS analysis
Assay type: ADME, organism-based, Sus scrofa domesticus, Skin of body
Conditions: in vivo, topical_or_ocular
Summary of the method: (§1)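 Female Göttingen minipigs received single topical application of 1 or 2.5 mg/g monoglyceride cream at 10 μL/cm² over 4 cm² of belly/flank; excess removed. At 24 h sites were tape stripped (2 + 10 strips), 8 mm punch biopsies were taken and snap frozen, then homogenized, acetonitrile precipitated and analysed by LC-MS/MS; n = 2.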

Drug uptake | Structure (SMILES)
< 0.1 µM | COc1ccc(-c2ccc3c(c2)COC3=O)n2nc(C3(C(=O)O)CC3)nc12

Assay: Drug exposure in skin of Gottingen mini pig at 0.1% dosed topically as monoglyceride cream measured after 24 hrs by LC-MS/MS analysis
Assay type: ADME, organism-based, Sus scrofa domesticus, Skin of body
Conditions: in vivo, topical_or_ocular
Summary of the method: as §1

Drug uptake | Structure (SMILES)
< 0.1 µM | COc1ccc(-c2ccc3c(c2)COC3=O)n2nc(C3(C(=O)O)CC3)nc12

Assay: Cmax in cynomolgus monkey at 30 mg/kg, sc dosed as single administration
Assay type: ADME, organism-based, Macaca fascicularis
Parameters: route subcutaneous, dose 30 mg/kg
Conditions: in vivo, read-out: Cmax
Summary of the method: (§2)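 Single subcutaneous dose of 30 mg/kg.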

Cmax | Structure (SMILES)
10.5 ng/mL | COc1ccc(-c2ccc(C(=O)O)c(CO)c2)n2nc(C3(C(=O)OCC(C)(C)O)CC3)nc12
71.7 ng/mL | COc1ccc(-c2ccc3c(c2)COC3=O)n2nc(C3(C(=O)O)CC3)nc12

Assay: Cmax in human patient with atopic dermatitis at 0.25% dosed topically as lipid cream
Assay type: ADME, organism-based
Parameters: dose 0.25 %
Conditions: in vivo, topical or ocular

Cmax | Structure (SMILES)
0.029 ng/mL | COc1ccc(-c2ccc(C(=O)O)c(CO)c2)n2nc(C3(C(=O)OCC(C)(C)O)CC3)nc12
0.355 ng/mL | COc1ccc(-c2ccc3c(c2)COC3=O)n2nc(C3(C(=O)O)CC3)nc12

Assay: AUC (0 to 24 hrs) in cynomolgus monkey at 30 mg/kg, sc dosed as single administration
Assay type: ADME, organism-based, Macaca fascicularis
Parameters: time < 24 hr, route subcutaneous, dose 30 mg/kg
Conditions: in vivo
Summary of the method: as §2

AUC(0-t) at 24 h | Structure (SMILES)
19.4 ng·h/mL | COc1ccc(-c2ccc(C(=O)O)c(CO)c2)n2nc(C3(C(=O)OCC(C)(C)O)CC3)nc12
208 ng·h/mL | COc1ccc(-c2ccc3c(c2)COC3=O)n2nc(C3(C(=O)O)CC3)nc12

Assay: AUC (0 to 24 hrs) in human patient with atopic dermatitis at 0.25% dosed topically as lipid cream
Assay type: ADME, organism-based
Parameters: time < 24 hr, dose 0.25 %
Conditions: in vivo, topical or ocular

AUC(0-t) at 24 h | Structure (SMILES)
0.27 ng·h/mL | COc1ccc(-c2ccc(C(=O)O)c(CO)c2)n2nc(C3(C(=O)OCC(C)(C)O)CC3)nc12
5.18 ng·h/mL | COc1ccc(-c2ccc3c(c2)COC3=O)n2nc(C3(C(=O)O)CC3)nc12
